# A selection: hits, their analogues and other compounds. The true share with any hit is near 4.4%.
# SENP1 inh: blocks the human SENP1 SUMO protease catalytic domain; recombinant SENP1 catalytic domain, CyPet-SUMO1-YPet FRET cleavage; inhibition, % at 10 µM; Q9P0U3; hit rate 0.21% among 360,000;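 active = inhibition at least 30% at 10 µM, raw YFP signal under a set limit, fluorescence ratio 0.5 to 1.5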;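 note: 0% = enzyme with DMSO and 100% = no enzyme wells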
# Target sequence (Q9P0U3 419-644 limits assumed): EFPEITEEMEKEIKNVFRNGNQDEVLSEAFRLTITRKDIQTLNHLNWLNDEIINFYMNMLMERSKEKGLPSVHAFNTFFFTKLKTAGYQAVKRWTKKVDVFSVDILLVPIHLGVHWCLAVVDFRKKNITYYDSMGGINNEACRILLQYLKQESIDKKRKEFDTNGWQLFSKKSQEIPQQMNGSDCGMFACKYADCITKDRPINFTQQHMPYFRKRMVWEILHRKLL
#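 Assay system – human recombinant His6-tagged SENP1 catalytic domain enzyme · Input – SENP1 enzyme, 20 pM final · Buffer or medium – Tris pH 8 buffer plus EDTA, NaCl, BME, BSA, NP40, catalase · Schedule – 50 min reaction at room temperature · Technique – FRET read of cyan and yellow fluorescence · Control set – no-enzyme wells low, DMSO-plus-enzyme wells high control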
# GRIN3A LBD mod: modulates the human NR3A ligand-binding domain; NR3A LBD differential scanning fluorimetry, Tm shift; 0% = protein alone, 100% = glycine-bound protein; Tm shift relative to glycine control, % at 25 µM; hit rate 2.5% among 340,000; AID 1259313;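 active = melting temperature shift of at least 10% of the positive control shift, at one fixed dose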
# EBI2 block: EBI2 (human) antagonism; P32249; EBI2 beta-arrestin recruitment, luminescence, 7a,25-OHC stimulated; inhibition, % at 5 µM; hit rate 0.81% among 360,000; in the data active = inhibition above about 38%;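 note: enzyme fragment complementation signal reports receptor beta-arrestin coupling in cells; 0% = agonist plus DMSO wells and 100% = wells without agonist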
# Target sequence (P32249 whole entry, looked up, the tested form may be a part): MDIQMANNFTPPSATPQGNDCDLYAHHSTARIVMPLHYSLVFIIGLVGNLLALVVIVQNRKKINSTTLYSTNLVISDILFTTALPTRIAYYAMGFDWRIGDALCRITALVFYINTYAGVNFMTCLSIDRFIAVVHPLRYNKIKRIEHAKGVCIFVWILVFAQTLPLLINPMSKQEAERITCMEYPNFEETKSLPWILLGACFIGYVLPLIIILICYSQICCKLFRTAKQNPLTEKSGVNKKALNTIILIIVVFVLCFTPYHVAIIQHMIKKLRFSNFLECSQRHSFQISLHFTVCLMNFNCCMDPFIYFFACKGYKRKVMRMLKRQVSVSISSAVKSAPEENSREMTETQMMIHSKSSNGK
# MPTP inh: inhibitors of mitochondrial permeability transition pore. hit rate 1.4% among 360,000. inhibition, % at 10 µM. isolated mouse mitochondria, Ca2+ swelling absorbance, 30 min;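 active = inhibition of 50% or more, scaled per plate between neutral and stimulator controls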;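 note: 0% = DMSO wells given calcium and 100% = 1 mM EGTA wells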
# The depositor's hits bear a star; x = no result shown.
SMILES,SENP1 inh,GRIN3A LBD mod,EBI2 block,MPTP inh
O=C(N/N=C/c1c[nH]c2ccccc12)c1sc2ccccc2c1Cl,27,35*,4,0
COc1ccc(Cl)cc1-c1nc(SCC(=O)NCCN2C(=O)CSC2=O)n[nH]1,2,0,-14,0
Cc1ccc(NC(=O)c2ccc(N3C(=O)C4CC=C(Cl)CC4C3=O)cc2)cc1 (stereo unspecified),-13,26*,33,-1
COc1ccc(C(=O)Nc2nnc(-c3ccccc3)s2)cc1,-2,0,-11,-1
CCC1NC(=O)c2cc3ccccc3cc2-n2c1nc1ccc(F)cc1c2=O (stereo unspecified),0,x,8,-1
O=C(c1cccc(S(=O)(=O)N2CCN(c3ccccc3)CC2)c1)N1CCN(c2ccccc2O)CC1,3,10*,5,-1
Cc1cc(C(=O)N2CCN(S(=O)(=O)c3ccc(C)c(C)c3)CC2)no1,2,53*,-4,0
COc1ccc(NC(=O)c2cc(-c3ccccc3Cl)on2)cc1,1,37*,5,-1
O=C(N/N=C/c1ccc(O)cc1O)C1CC1,2,0,-7,0
CC1(C)Cc2c(C#N)c(SCCO)nc(N3CCOCC3)c2CO1,0,-4,4,0
COc1cc(/C=N/NC(N)=S)ccc1OCc1ccc(C)cc1,2,25*,31,2
CCN(CC)S(=O)(=O)c1ccc(N2CCN(c3cccc(OC)c3)CC2)c([N+](=O)[O-])c1,2,2,-2,5
C=C(C)CNC(=S)NNC(=O)CCn1c2cc(Cl)ccc2c2ccc(Cl)cc21,0,16*,-16,7
Cc1c([N+](=O)[O-])cc(C(=O)Nc2ccc(NC(=O)c3ccco3)cc2)cc1[N+](=O)[O-],-1,25*,-11,2
N#CCC(=O)Nc1ccc(C(=O)NCCc2c[nH]c3ccccc23)cc1,-13,18*,1,-2
Cc1ccc(C(=O)Nc2ccc(S(=O)(=O)N3CCOCC3)cc2)cc1C,-1,22*,-11,0
CNc1oc(-c2ccccc2F)nc1S(=O)(=O)c1ccc(C)cc1,0,13*,-2,0
Cc1ccccc1Nc1nc(-c2ccccc2)c(C(=O)Nc2cccnc2)s1,-12,-24,17,1
O=C(Cn1nnc(-c2ccccc2)n1)N/N=C/c1cc([N+](=O)[O-])c(Cl)cc1Cl,0,16*,-35,19
Cc1cc(C(=O)CCC(=O)N(C)CC(=O)Nc2ccccc2Br)c(C)s1,1,1,11,0
CCOC(=O)C1(Cc2ccc(Cl)cc2)CCN(Cc2cn(CC)nc2C)CC1,0,1,-3,7
C[C@H]1CN([C@@H](C)CO)C(=O)c2cccc(NC(=O)Nc3ccc(C(F)(F)F)cc3)c2O[C@@H]1CN(C)S(=O)(=O)c1ccccc1,-1,13*,25,1
O=C(NN1CCOCC1)c1cc(-c2ccc(Br)cc2)nc2ccccc12,0,-3,-1,8
O=C(Nc1cccc(-c2nc3ccccc3s2)c1)c1cc(=O)c2ccccc2o1,2,6,-15,31
N#Cc1c(N)nc2c(c1-c1ccncc1)CCCCCC2,0,36*,-3,1
SMILES,SENP1 inh,GRIN3A LBD mod,EBI2 block,MPTP inh
Nc1ccc(-c2nc3ccccc3[nH]2)cc1,3,-5,-4,-1
O=C(CSc1ccc(Cl)cc1)NNC(=O)c1ccncc1,2,1,-5,-2
O=C(CN1CCN(C(=O)c2cccc(S(=O)(=O)N3CCCC3)c2)CC1)Nc1ccc(F)cc1,2,1,-7,1
O=C(/C=C/Nc1ccc([N+](=O)[O-])cc1Br)c1cccc2ccccc12,-31,13*,19,3
COc1ccc(NC(=S)Nc2cc(C)[nH]n2)cc1Cl,3,12*,1,0
O=C(Nc1cc([N+](=O)[O-])ccc1N1CCOCC1)c1ccco1,1,-1,6,-2
COc1ccc2ccccc2c1/C=N/NC(=O)c1cccc(Br)c1,0,4,1,4
COc1ccc(NC(=S)Nc2cc(-c3ccccc3)[nH]n2)cc1Cl,1,34*,23,3
COc1ccc(-c2nc(NC(=O)CSc3nnc(C)s3)ns2)cc1,-6,0,-4,-1
Cc1ccc(-c2nnn3c2nc(NCCc2ccc(S(N)(=O)=O)cc2)c2ccccc23)cc1,-26,86*,-45,2
Nc1nc(SCC(=O)Nc2ccc([N+](=O)[O-])cc2)[nH]c(=O)c1NC(=O)c1ccc(Br)cc1,1,31*,4,0
O=C(CN1CCCCCCC1)N/N=C/c1ccc(F)cc1F,3,24*,4,-1
O=C(Nc1nc2cc3c(cc2s1)OCCO3)C1=COCCO1,1,11*,-18,-1
CCOC(=O)C1CCN(C(=O)c2ccc(C)c(S(=O)(=O)N3CCCC3)c2)CC1,2,11*,6,0
Cc1ccc(S(=O)(=O)N(C)CC(=O)NC2CC(C)(C)NC(C)(C)C2)cc1,2,-1,-9,0
NC(=NCCc1c[nH]c2ccccc12)NC(=O)c1ccc(Cl)cc1,1,24*,-2,4
CCN(CC)c1ccc(N)cc1,54*,2,15,49
CN(c1ccccc1)S(=O)(=O)c1ccc(Cl)c(C(=O)Nc2ccc(-c3nc4ccccc4[nH]3)cc2)c1,2,19*,16,-1
Cc1cc(Oc2ccccc2)nc(SCC(=O)Nc2ccccc2)n1,-1,0,-2,10
COc1cccc(NC(=O)N2CCN(c3cccc(C)c3C)CC2)c1,-2,-6,78*,4
Cc1ccc(C)c(N2CCN(S(=O)(=O)c3ccc4c(c3)CC(=O)N4C)CC2)c1,-5,-4,-7,-2
COc1ccc2cc(-c3csc(-c4cccnc4)n3)ccc2c1,-4,26*,10,-2
CCOC(=O)C1CCN(c2c(NCCN(CC)c3ccccc3)c(=O)c2=O)CC1,3,0,6,1
